Measurements from article PMC2647857 (Journal of the American Chemical Society, 2009).
Where “and” joins values, the source holds several entries; their conditions need not be identical. Equal entries are not always repeated. Where two headings read alike, the source gives them in different places.

Experiments:
NP1-E55Q = NP1-E55Q (Rhodnius prolixus, UniProt Q26239, E78Q); experiment: biochemical; format: binding
[1] = Spectroelectrochemical midpoint potential of the NO complex; format: physicochemical, Rhodnius prolixus; details: for ΔpHΔ(Em,NO) = ΔEm,NO(pH7.5) − ΔEm,NO(pH5.5) / ΔEm,NO = Em(mutant)−Em(standard) / Em,NO: NO bound
In short: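 Spectroelectrochemistry of ~0.05 mM E. coli-expressed protein in 0.1 M sodium phosphate or acetate at pH 5.5, 6.5 and 7.5, 27 ± 1 °C. SNAP supplied NO at a level fully complexing both oxidation states. Ag/AgCl reference ([…] mV vs SHE). Absorbance versus applied potential fit to Nernst equation; pH dependence and mutant−standard differences derived.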

[2] = Spectroelectrochemical midpoint potential, ligand-free; format: physicochemical, Rhodnius prolixus; details: for ΔEm = Em(mutant)−Em(standard) / Em: ligand-free
[3] = Imidazole binding constant to Fe; set-up: species or system Rhodnius prolixus
[4] = Histamine binding constant to Fe; set-up: species or system Rhodnius prolixus; details: pH 7.5
[5] = ligand-free, cited from earlier work
[6] = NO bound, cited from earlier work
[7] = read-out: Kd for NO dissociation, Fe(III), cited from earlier work
[8] = NO binding constant to Fe; set-up: species or system Rhodnius prolixus; details: pH 7.5

Chain of NP1-E55Q (Q26239 24-207 E78Q): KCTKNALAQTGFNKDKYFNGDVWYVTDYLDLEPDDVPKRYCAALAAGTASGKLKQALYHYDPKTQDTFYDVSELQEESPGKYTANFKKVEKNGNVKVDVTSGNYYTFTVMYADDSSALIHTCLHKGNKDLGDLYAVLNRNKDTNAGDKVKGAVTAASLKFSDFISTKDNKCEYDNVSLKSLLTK

Compound | ΔpHΔ(Em,NO) = ΔEm,NO(pH7.5) − ΔEm,NO(pH5.5) [1] [mV] | ΔEm,NO = Em(mutant)−Em(standard) ([1]; pH 5.5) | Em,NO ([1]; pH 5.5, 27 °C) [mV vs. SHE] | ΔEm,NO = Em(mutant)−Em(standard) ([1]; pH 6.5) [mV] | Em,NO ([1]; pH 6.5, 27 °C) [mV vs. SHE] | ΔEm,NO = Em(mutant)−Em(standard) ([1]; pH 7.5) | Em,NO ([1]; pH 7.5, 27 °C) [mV vs. SHE] | ΔEm = Em(mutant)−Em(standard) ([2]; pH 5.5) [mV] | Em ([2]; pH 5.5, 27 °C) [mV vs. SHE] | ΔEm = Em(mutant)−Em(standard) ([2]; pH 6.5) [mV] | Em ([2]; pH 6.5, 27 °C) [mV vs. SHE] | ΔEm = Em(mutant)−Em(standard) ([2]; pH 7.5) [mV] | Em ([2]; pH 7.5, 27 °C) [mV vs. SHE] | further results
c1c[nH]cn1 [imidazole, imidazole (ImH)] | – | – | – | – | – | – | – | – | – | – | – | – | – | Kd (NP1-E55Q): 200 nM
NP2-D1A,D29A: site-directed mutant of NP2-D1A, D29 replaced by Ala | 50±3 | −28±2 mV | 20±1 | 26±2 | 36±1 | 22±2 mV | 2±1 | −17±3 | −334±3 | 19±6 | −308±3 | 12±3 | −313±1 | binding constant of imidazole larger than that of histamine ([3]; pH 7.5): 1.3 log units
NP2-D1A,D31A: site-directed mutant of NP2-D1A, D31 replaced by Ala | 22±3 | −10±2 mV | 38±2 | −3±2 | 7±2 | 12±3 mV | −8±2 | −55±6 | −373±6 | −45±9 | −372±8 | −41±4 | −366±3 | –
NP2-D1A,D36A: site-directed mutant of NP2-D1A, D36 replaced by Ala | 39±5 | −12±4 mV | 36±4 | 20±2 | 30±2 | 28±3 mV | 8±2 | 25±4 | −293±3 | 11±7 | −315±4 | 18±5 | −307±4 | –
NP2-D1A,D89A: site-directed mutant of NP2-D1A, D89 replaced by Ala | 33±3 | 3 mV and 3±2 mV | – | 9±2 | 19±1 | 37 mV and 37±2 mV | 17±2 | 34±3 | −284±3 | 23±7 | −304±4 | 5±4 | −320±3 | –
NP2-D1A,D99A: site-directed mutant of NP2-D1A, D99 replaced by Ala | 21±2 | −10±2 mV | 38±1 | −1±3 | 9±2 | 11±2 mV | −9±1 | 14±4 | −304±4 | 13±6 | −314±1 | −12±5 | −337±4 | –
NP2-D1A,D128A: site-directed mutant of NP2-D1A, D128 replaced by Ala | 38±4 | −16±4 mV | 32±3 | −8±2 | 2±1 | 22±2 mV | 2±1 | 7±4 | −311±4 | – | – | −57±4 | −382±3 | –
NP2-D1A,E53Q: site-directed mutant of NP2-D1A, buried E53 replaced by Gln | 64±4 | 40±3 mV | 88±3 | 95±2 | 105±1 | 104 mV and 104±3 mV | 84±2 | – | – | – | – | 10±4 | −316±3 | –
NP2-D1A,E100A: site-directed mutant of NP2-D1A, E100 replaced by Ala | 24±3 | −5±2 mV | 43±2 | −5±2 | 5±1 | 19±2 mV | 0±1 | 6±6 | −312±6 | 17±7 | −310±3 | −32±6 | −357±5 | larger histamine binding constant than standard [4]: 0.7 log units
NP2-D1A,E124A: site-directed mutant of NP2-D1A, E124 replaced by Ala | −2±6 | 4±5 mV | 52±5 | – | – | 2±3 mV | −18±3 | 125±4 | −193±4 | – | – | 7±4 | −318±2 | increase in imidazole binding constant ([3]; at both pH values (5.5 and 7.5)): 0.7 log units
NP2-D1A,K127A: site-directed mutant of NP2-D1A, K127 replaced by Ala | 27±5 | −27±3 mV | 21±2 | −4±2 | 6±2 | – | −20±4 | −9±5 | −327±5 | −2±6 | −329±3 | −54±4 | −379±2 | midpoint potential more negative with respect to NP2-D1A ([2]; pH 7.5, absence of NO): 54 mV
NP2-D1A: D1A mutant of NP2 with M0 cleaved during expression, used as standard | – | – | – | – | – | – | – | – | – | – | – | – | – | decrease of NO-bound Em between pH 5.5 and 7.5 ([1]; NO complex): 68 mV; pH dependence of Em, negative shift ([1]; NO complex, pH 5.5–7.5 range): 34 mV/pH unit; Em ([5]; pH 5.5, 27 °C ref 20): −318±1 mV vs. SHE; Em ([5]; pH 6.5, 27 °C ref 20): −327±6 mV vs. SHE; Em ([5]; pH 7.5, 27 °C ref 20): −325±3 mV vs. SHE; Em,NO ([6]; pH 5.5, 27 °C ref 20): 48±1 mV vs. SHE; Em,NO ([6]; pH 6.5, 27 °C ref 20): 10±1 mV vs. SHE; Em,NO ([6]; pH 7.5, 27 °C ref 20): −20±1 mV vs. SHE
NP2–M0D1: recombinant wild-type nitrophorin 2 expressed with the N-terminal methionine present | – | – | – | – | – | – | – | – | – | – | – | – | – | Kd ([7]; pH 5.5 ref 19): 1 nM; Kd ([7]; pH 7.5 ref 19): 20 nM; NO formation constant Kf, Fe(III) form [8]: 2e+08 M⁻¹; Kd ([8]; read-out: NO dissociation constant Kd, Fe(III) form): 5 nM
